# Experimental data reported in ChEMBL document CHEMBL1132160, “Structure-antiviral activity relationship in the series of pyrimidine and purine N-[2-(2-phosphonomethoxy)ethyl] nucleotide analogues. 1. Derivatives substituted at the carbon atoms of the base” (J Med Chem, 1999).
# Experiments:
# [1] = Inhibitory activity against murine sarcoma virus induced transformation of murine C3H/3T3 embryo fibroblasts; format: functional, Mus musculus
# Outline: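 Murine C3H/3T3 embryo fibroblasts were seeded at 5 × 10⁵ cells/mL. After 24 h they were infected with 80 focus-forming units of MSV for 90–120 min at 37 °C. The medium was then replaced with fresh medium containing various compound concentrations, and transformation was examined microscopically after 6 days.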
# [2] = test system: Cytomegalovirus; assay: Inhibitory activity against cytomegalovirus (CMV) Davis strain; format: functional, organism-based; conditions: Human betaherpesvirus 5
# Outline: (§1)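 HEL cell cultures, grown to confluence, received 100 CCID50 of virus. After 1 h adsorption, the inoculum was removed and the cultures were incubated with serial concentrations of compound (400, 200, 100, ... μg/mL).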
# [3] = test system: Cytomegalovirus; assay: Inhibitory activity against cytomegalovirus (CMV) AD 169 strain; format: functional, organism-based; conditions: Human betaherpesvirus 5; outline: as §1
# [4] = test system: Human alphaherpesvirus 2; assay: Inhibitory activity against herpes simplex virus type 2 (HSV-2) Lyons strain; format: functional, organism-based
# Outline: (§2)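 Confluent E6SM cell cultures were inoculated with 100 CCID50 of virus and allowed 1 h for adsorption. Residual virus was then removed, and the cells were incubated with test compound at 400, 200, 100, ... μg/mL. Viral cytopathicity was scored once it reached completion in untreated infected controls.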
# [5] = Inhibitory activity against herpes simplex virus type 2 (HSV-2) 196 strain; format: functional; outline: as §2
# [6] = test system: Human immunodeficiency virus 1; assay: Inhibition of human immunodeficiency virus type 1 (HIV-1) induced cytopathogenicity in CEM cells; format: functional, organism-based; conditions: Human immunodeficiency virus 1, CCRF-CEM
# Outline: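 CEM cells (~3 × 10⁵ cells/mL) were infected with 100 CCID50 of HIV-1 (IIIB)/mL and plated with dilutions of compound. After 4 days at 37 °C, giant cell formation was assessed microscopically.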
# [7] = test system: Human alphaherpesvirus 1; assay: Inhibitory activity against herpes simplex virus type 1 (HSV-1) McIntyre strain; format: functional, organism-based; outline: as §2
# [8] = test system: Human alphaherpesvirus 1; assay: Inhibition of herpes simplex virus type 1 (HSV-1) F strain; format: functional, organism-based; outline: as §2
# [9] = test system: Human alphaherpesvirus 2; assay: Inhibitory activity against herpes simplex virus type 2 (HSV-2) G strain; format: functional, organism-based; outline: as §2
# [10] = test system: Human alphaherpesvirus 1; assay: Inhibitory activity against herpes simplex virus type 1 (HSV-1) KOS strain; format: functional, organism-based; outline: as §2
# [11] = test system: Human immunodeficiency virus 2; assay: Inhibition of human immunodeficiency virus type 2 (HIV-2) induced cytopathogenicity in CEM cells; format: functional, organism-based; conditions: Human immunodeficiency virus 2, CCRF-CEM
# [12] = test system: Vaccinia virus; assay: Inhibitory activity against vaccinia virus (VV); format: functional, organism-based; conditions: Orthopoxvirus vaccinia
# Outline: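 Confluent E6SM cell cultures were inoculated with 100 CCID50 of virus and left for 1 h adsorption, then residual virus was removed. Cultures were incubated with test compound at serial concentrations (400, 200, 100, ... μg/mL). Virus-induced cytopathicity was scored once it reached completion in untreated infected control cultures.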
# [13] = test system: Human immunodeficiency virus 1; assay: Inhibitory activity of compound against human immunodeficiency virus type 1 (HIV-1) induced cytopathogenicity in MT-4 cells; format: functional, organism-based; conditions: Human immunodeficiency virus 1, MT4
# Outline: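 Human MT-4 cells (~4 × 10⁵ cells/mL) were infected with 100 CCID50 of HIV-1 (IIIB)/mL and seeded into wells containing compound dilutions. After 5 days at 37 °C, viable cells were counted by trypan blue exclusion in a blood cell counting chamber.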
smiles,measurement,setting,value
Nc1nc(O)c2nc(Br)n(CCOCP(=O)(O)O)c2n1,EC50,[1],> 0.16 µg/mL
same,EC50,[2],> 50 µg/mL
same,EC50,[3],43 µg/mL
same,EC50,[4],> 400 µg/mL
same,EC50,[5],240 µg/mL
same,EC50,[6],> 100 µg/mL
same,EC50,[7],240 µg/mL
same,EC50,[8],240 µg/mL
same,EC50,[9],240 µg/mL
same,EC50,[10],240 µg/mL
same,EC50,[11],> 100 µg/mL
CC(C)CCCCCOP(=O)(COCCn1cnc2c(N)nc(N)nc21)OCCCCCC(C)C,EC50,[1],> 8 µg/mL
same,EC50,[2],0.8 µg/mL
same,EC50,[12],> 16 µg/mL
same,EC50,[3],0.86 µg/mL
same,EC50,[6],> 4 µg/mL
same,EC50,[9],> 16 µg/mL
same,EC50,[10],> 16 µg/mL
same,EC50,[11],> 4 µg/mL
Nc1nc(Cl)c2ncn(CCOCP(=O)(O)O)c2n1,EC50,[1],> 0.16 µg/mL
same,EC50,[2],0.3 µg/mL
same,EC50,[3],0.05 µg/mL
same,EC50,[4],0.38 µg/mL
same,EC50,[5],0.38 µg/mL
same,EC50,[6],> 0.16 µg/mL
same,EC50,[7],0.22 µg/mL
same,EC50,[8],0.13 µg/mL
same,EC50,[9],0.38 µg/mL
same,EC50,[10],0.23 µg/mL
same,EC50,[11],> 0.16 µg/mL
CC(C)CCCCCOP(=O)(COCCn1cnc2nc(N)nc(O)c21)OCCCCCC(C)C,EC50,[1],> 8 µg/mL
same,EC50,[2],11 µg/mL
same,EC50,[12],> 16 µg/mL
same,EC50,[3],11 µg/mL
same,EC50,[6],> 20 µg/mL
same,EC50,[9],> 16 µg/mL
same,EC50,[10],> 16 µg/mL
same,EC50,[11],> 20 µg/mL
CC(C)OP(=O)(COCCn1c(Br)nc2c(O)nc(N)nc21)OC(C)C,EC50,[1],> 40 µg/mL
same,EC50,[2],> 50 µg/mL
same,EC50,[3],> 50 µg/mL
same,EC50,[4],240 µg/mL
same,EC50,[5],240 µg/mL
same,EC50,[6],> 100 µg/mL
same,EC50,[7],240 µg/mL
same,EC50,[8],240 µg/mL
same,EC50,[9],> 400 µg/mL
same,EC50,[10],> 400 µg/mL
same,EC50,[11],> 100 µg/mL
CC(C)OP(=O)(COCCn1cnc2c(N)ncnc21)OC(C)C,EC50,[1],> 40 µg/mL
same,EC50,[2],30 µg/mL
same,EC50,[12],> 400 µg/mL
same,EC50,[3],8 µg/mL
same,EC50,[9],> 400 µg/mL
same,EC50,[13],171 µg/mL
same,EC50,[10],> 400 µg/mL
CC(C)OP(=O)(O)COCCn1cnc2c(N)ncnc21,EC50,[1],> 40 µg/mL
same,EC50,[2],> 50 µg/mL
same,EC50,[12],> 400 µg/mL
same,EC50,[3],> 50 µg/mL
same,EC50,[6],> 100 µg/mL
same,EC50,[9],300 µg/mL
same,EC50,[10],200 µg/mL
same,EC50,[11],> 100 µg/mL
CC(C)OP(=O)(O)COCCn1cnc2c(N)nc(N)nc21,EC50,[1],> 200 µg/mL
same,EC50,[2],> 50 µg/mL
same,EC50,[12],> 400 µg/mL
same,EC50,[3],> 50 µg/mL
same,EC50,[6],> 100 µg/mL
same,EC50,[9],> 400 µg/mL
same,EC50,[10],150 µg/mL
same,EC50,[11],> 100 µg/mL
Nc1cc2ncn(CCOCP(=O)(O)O)c2c(O)n1,EC50,[2],> 100 µg/mL
same,EC50,[3],> 100 µg/mL
same,EC50,[4],> 200 µg/mL
same,EC50,[5],> 200 µg/mL
same,EC50,[7],> 200 µg/mL
same,EC50,[8],> 200 µg/mL
same,EC50,[9],> 200 µg/mL
same,EC50,[10],> 200 µg/mL
Nc1nc(N)c2nc(Br)n(CCOCP(=O)(O)O)c2n1,EC50,[1],2.43 µg/mL
same,EC50,[2],12 µg/mL
same,EC50,[12],300 µg/mL
same,EC50,[3],8 µg/mL
same,EC50,[4],20 µg/mL
same,EC50,[5],70 µg/mL
same,EC50,[6],> 100 µg/mL
same,EC50,[7],20 µg/mL
same,EC50,[8],7 µg/mL
same,EC50,[9],20 µg/mL
same,EC50,[10],20 µg/mL
same,EC50,[11],> 100 µg/mL
CC(C)CCCCCOP(=O)(COCCn1cnc2c(N)ncnc21)OCCCCCC(C)C,EC50,[2],3 µg/mL
same,EC50,[12],> 3.2 µg/mL
same,EC50,[3],1 µg/mL
same,EC50,[6],> 4 µg/mL
same,EC50,[9],3.2 µg/mL
same,EC50,[10],> 3.2 µg/mL
same,EC50,[11],> 4 µg/mL
CC(C)CCCCCOP(=O)(COCCn1cnc2c(O)nc(N)nc21)OCCCCCC(C)C,EC50,[1],> 40 µg/mL
same,EC50,[2],1.1 µg/mL
same,EC50,[12],> 80 µg/mL
same,EC50,[3],1.2 µg/mL
same,EC50,[6],> 4 µg/mL
same,EC50,[9],> 80 µg/mL
same,EC50,[10],> 80 µg/mL
same,EC50,[11],> 4 µg/mL
CCOP(=O)(COCCn1cnc2c(N)ncnc21)OCC,EC50,[1],> 40 µg/mL
same,EC50,[6],> 100 µg/mL
same,EC50,[11],> 100 µg/mL
CC(C)OP(=O)(O)COCCn1cnc2c(O)nc(N)nc21,EC50,[1],> 0.064 µg/mL
same,EC50,[2],0.3 µg/mL
same,EC50,[3],0.35 µg/mL
same,EC50,[4],1.9 µg/mL
same,EC50,[5],1.9 µg/mL
same,EC50,[6],> 20 µg/mL
same,EC50,[7],0.64 µg/mL
same,EC50,[8],0.64 µg/mL
same,EC50,[9],5.3 µg/mL
same,EC50,[10],5.7 µg/mL
same,EC50,[11],11 µg/mL
